Reference: publication PMC7302971 (Bioorganic chemistry, 2020)
pIC50: −log10 of the molar value.

Key:
GLUT5 = experiment: GLUT transport inhibition assay in hxt0 yeast cells; format: cell-based, human; settings: 50 μM compound, 10 mM C14-fructose
In short: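 Human GLUT4 was expressed in VW4000fgy1erg4 yeast (1% maltose, then 0.2% glucose, SC-uracil). GLUT5 was expressed in VW4000 (YEP with 2% maltose and G418, then 2% fructose). PBS-washed cells were exposed to 50 μM test compound. Uptake of 14C-glucose (5 mM, GLUT4) or 14C-fructose (10 mM, GLUT5) ran 10 min, followed by quench, filtration and scintillation counting. Activity was relative to 1% DMSO and to saturating phloretin (GLUT4) or MSNBA (GLUT5). Triplicates.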

GLUT1 = target: T1, GLUT1 (Homo sapiens, UniProt P11166); experiment: GLUT transport inhibition assay in hxt0 yeast cells; format: cell-based
T1 sequence (P11166 1-492): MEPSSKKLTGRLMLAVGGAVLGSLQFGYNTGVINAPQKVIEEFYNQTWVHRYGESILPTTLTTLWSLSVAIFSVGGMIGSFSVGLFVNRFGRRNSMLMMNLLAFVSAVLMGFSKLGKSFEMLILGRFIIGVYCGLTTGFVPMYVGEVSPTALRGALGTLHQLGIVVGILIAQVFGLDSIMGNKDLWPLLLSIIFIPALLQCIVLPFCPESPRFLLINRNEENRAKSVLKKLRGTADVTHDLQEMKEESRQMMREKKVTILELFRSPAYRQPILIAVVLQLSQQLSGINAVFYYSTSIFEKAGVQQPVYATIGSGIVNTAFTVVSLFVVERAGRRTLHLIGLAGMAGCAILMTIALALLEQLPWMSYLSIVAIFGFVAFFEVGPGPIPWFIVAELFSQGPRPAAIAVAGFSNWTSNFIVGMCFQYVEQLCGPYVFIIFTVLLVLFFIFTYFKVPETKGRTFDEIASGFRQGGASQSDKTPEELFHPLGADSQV
In short: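 hxt0 yeast (VW4000fgy1) expressing human GLUT1 was grown at 30 °C in SC-uracil, first on 2% maltose, then on 2% glucose. Cells were PBS-washed (pH 7.4) to OD600 ~10. Test compound was varied from 0.1 to 100 μM. Uptake of 5 mM 14C-glucose ran 10 min and was stopped with ice-cold quench buffer (pH 5.5). Cells were filtered and counted by scintillation.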

pIC50 (GLUT1): 4.55
Structure (SMILES): O=C(CN1C(=O)SC(=Cc2ccccn2)C1=O)Nc1nc2ccccc2s1 [Compound P19, N-(benzo[d]thiazol-2-yl)-2-(2,4-dioxo-5-(pyridin-2-ylmethylene)thiazolidin-3-yl)acetamide]
relative transport activity of GLUT5 (GLUT5): ineffective
